Screening results as filed in PubChem BioAssay.
Only some compounds are listed: those with a hit (about 2.9% of all), similar ones and a draw of the others.
SENP8 block-1 = SENP8 protease inhibitors, primary screen, biochemical, luminescence; Sentrin-specific protease 8 (Homo sapiens), Q96LD8; purified SENP8, Z-RLRGG-aminoluciferin cleavage; inhibition, % at 10 µM; 330,000 tested, 1.2% active; in the data active = inhibition above about 50%
SENP7 block = SENP7 protease inhibitors, primary screen, biochemical, luminescence, uHTS | recombinant SENP7, Z-RLRGG-aminoluciferin luminescence, 40 min | inhibition, % at 5 µM | 330,000 tested, 1.5% active;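 active = inhibition above about 50% at the single test dose, limit read from the data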;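 also: plate controls were DMSO with enzyme for no effect and no enzyme buffer wells for full effect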
Target sequence (Q9BQF6 706-1050 limits assumed): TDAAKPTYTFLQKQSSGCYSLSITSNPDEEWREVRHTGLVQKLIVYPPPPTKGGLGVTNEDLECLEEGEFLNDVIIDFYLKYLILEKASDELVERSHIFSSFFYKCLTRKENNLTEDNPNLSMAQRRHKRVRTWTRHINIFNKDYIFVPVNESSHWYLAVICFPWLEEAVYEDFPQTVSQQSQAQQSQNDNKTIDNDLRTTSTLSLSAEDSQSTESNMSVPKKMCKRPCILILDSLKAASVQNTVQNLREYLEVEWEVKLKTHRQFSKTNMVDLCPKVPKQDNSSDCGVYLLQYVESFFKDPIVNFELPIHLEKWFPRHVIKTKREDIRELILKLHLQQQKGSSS
SENP1 inh = human SENP1 catalytic domain inhibitors, primary screen, biochemical, FRET, uHTS; Sentrin-specific protease 1 (Homo sapiens), Q9P0U3; recombinant SENP1 catalytic domain, CyPet-SUMO1-YPet FRET cleavage; inhibition, % at 10 µM; 360,000 tested, 0.21% active;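 active = inhibition at least 30% at 10 µM, raw YFP signal under a set limit, fluorescence ratio 0.5 to 1.5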;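 also: 0% = enzyme with DMSO and 100% = no enzyme wells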
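Material – human SENP1 catalytic domain · Input – SENP1 enzyme, 20 pM final · Compound dosing – single concentration of 10 µM compound, 0.5% DMSO final · Timing – enzyme reaction for 50 min at room temperature, dark · Measured by – FRET fluorescence in CFP and YFP emission channels · Control set – no-enzyme wells low, DMSO-plus-enzyme wells high control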
SENP6 inh = SENP6 protease inhibitors, primary screen, biochemical, luminescence, uHTS | 330,000 tested, 1.8% active | inhibition, % at 10 µM | Recombinant SENP6 catalytic domain, aminoluciferin luminescence | AID 2599, 2010 | Sentrin-specific protease 6 (Homo sapiens), Q9GZR1;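 active = inhibition above about 50% at the single tested dose, limit read from the data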;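 also: plate controls were DMSO wells with enzyme for no effect and DMSO wells lacking enzyme for full effect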
HSP90 refold inh = HSP90 inhibitors, primary screen, cell lysate, luminescence | 290,000 tested, 0.91% active | Rabbit reticulocyte lysate, luciferase refolding luminescence, 3 h | Heat shock protein HSP 90 (rabbit reticulocyte lysate; luciferase refolding) | inhibition, % at 5.6 µM;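 active = inhibition above the screen-wide mean plus 3 SD, computed separately per campaign, cut at about 16% in these data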;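 also: 0% = DMSO wells and 100% = 60 µM geldanamycin wells; inhibitors lower the luminescence because luciferase stays unfolded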
SENP8 block-2 = human SENP8 protease inhibitors, primary screen, biochemical, fluorescence, Nedd8 protein substrate, uHTS | Sentrin-specific protease 8 (Homo sapiens), Q96LD8 | recombinant SENP8 | inhibition, % at 20 µM | 360,000 tested, 0.64% active | AID 602440, 2012; in the data active = inhibition mostly above about 40%, no sharp cut-off; inactive = mostly below about 27%
Active calls of the source: *; nt = not tested or not shown.

SMILES	SENP8 block-1	SENP7 block	SENP1 inh	SENP6 inh	HSP90 refold inh	SENP8 block-2
CCOC(=O)c1ccc(NC(=O)c2cnccn2)cc1	-19	-7	-2	-19	1	-10
CCOc1cc(/C=C2\SC(=S)N(NS(=O)(=O)c3ccc(C)cc3)C2=O)ccc1O	24	3	83*	46	nt	35
CCOC(=O)[C@H]1[C@H]2COc3ccccc3[C@@H]2N2C(=O)CN(Cc3ccc(C)cc3)C(=O)[C@@]12C	9	0	34*	6	nt	5
COc1ccc(OCCCC(=O)Nc2nccs2)cc1	-7	4	-1	-3	5	30
CCOc1ccc2c(c1)-c1c(ssc1=S)C(C)(C)N2C	-5	-6	3	-5	3	47*
Cc1cc(C)cc(C(O)c2ncc(-c3ccc4ccccc4c3)[nH]2)c1 (centres undefined)	nt	nt	-2	nt	nt	-193
CCSc1nnc(NC(=O)c2ccccn2)s1	18	60*	0	60*	13	8
COC(=O)c1nn(-c2ccc(OC)cc2)c(=O)cc1Sc1ccc(C)cc1	5	2	-7	23	5	-6
CCOc1ncccc1C(=O)OCC(=O)Nc1cc(S(=O)(=O)N(CC)CC)ccc1C	0	3	-2	13	-1	13
O=C(c1ccccc1)c1ccc(O)cc1O	-7	8	54*	4	3	20
CCOc1nc(-c2ccc(OC)cc2)ccc1-c1noc(-c2ccncc2)n1	nt	nt	-4	nt	nt	14
O=C(c1cc([N+](=O)[O-])ccc1N1CCCCC1)N1CCCCC1	9	5	-2	-2	0	14
O=C(O)c1cccnc1C(=O)O	2	1	5	2	nt	41*
Cc1cc2nc(-c3cccnc3SCC(=O)NC3CC3)[nH]c2cc1C	81*	90*	nt	88*	0	nt
Cc1ccc(S(=O)(=O)N(C)C[C@@H]2Oc3ncc(Br)cc3C(=O)N([C@H](C)CO)C[C@@H]2C)cc1	nt	nt	-1	nt	nt	5
CCOc1ccc(OCc2ccc(C(=O)NN)o2)cc1	-3	-3	0	-5	16*	-1
O=C(OCc1c(Cl)cccc1Cl)c1ccccn1	-3	2	2	3	3	9
O=C(CN1C(=O)C2C3C=CC(C3)C2C1=O)OCC(=O)c1ccc(Cl)c([N+](=O)[O-])c1 (centres undefined)	0	0	0	10	3	3
COC(=O)c1cnc(SCc2ccc(Cl)cc2)n1C	-12	-9	-3	0	-2	5
O=C1c2cccc3cc([N+](=O)[O-])cc(c23)C(=O)N1CCN1CCCC1	4	10	70*	11	2	30
O=C1Nc2ccccc2N2CCCC12 (centres undefined)	24	13	nt	68*	-1	nt
CNS(=O)(=O)c1ccc(C(=O)NCC(=O)NC(C)c2cccs2)cc1 (centres undefined)	-7	-12	-1	-3	nt	8
O=C(/C=C/c1ccc(Cl)cc1Cl)Nc1ccncc1	56*	43	0	78*	-1	15
COc1cc(/C=C2\SC(N)=NC2=O)ccc1O	1	-3	40*	-10	-3	-50
S=C1Cc2ccccc2N1	nt	nt	-2	nt	5	45*
CCOC(=O)[C@]12CCC=C1N(Cc1ccccc1)C(=O)[C@H](CC(=O)NCCCN1CCCC1=O)C2	nt	nt	-1	nt	nt	19
CCOc1cc(CNc2ccc(O)cc2)cc(Br)c1OCc1ccccc1F	4	16	10	-11	1	41*
CCOP(=O)(C1=C(O)C(=O)C(C(C)(C)C)=CC1=O)c1ccccc1 (centres undefined)	nt	nt	-5	nt	2	87*
